{"data": "Results pooled from the literature"}
{"SMILES": "CN1CCC(n2cnc(-c3ccc(F)cc3)c2-c2ccnc(Nc3ccccc3)n2)CC1", "organism": "Trypanosoma brucei", "test": "parasite growth", "measurement": "EC50", "result": "0.501 µM"}
{"SMILES": "CNC(=O)c1cc(Oc2ccc(NC(=O)Nc3ccc(Cl)c(C(F)(F)F)c3)cc2)ccn1", "organism": "Plasmodium berghei", "test": "parasite growth, luciferase", "test system": "human", "setting": "liver stage", "measurement": "IC50", "result": "1.4 µM"}
{"SMILES": "N#Cc1ccc(/C=C/c2nc3ccccc3c(=O)n2-c2cccc(C(=O)NCCO)c2)cc1", "organism": "Enterococcus faecium", "test": "microbial growth, broth dilution", "test system": "NCTC7171", "measurement": "MIC", "result": "> 128 µg/mL"}
{"SMILES": "O=C(O)Cc1cccc(Oc2ccc(-c3noc(-c4ccc(O)cc4)n3)cc2)c1", "organism": "Enterococcus faecium", "test": "microbial growth, broth dilution", "setting": "24 h", "measurement": "MIC", "result": "> 32 µg/mL"}
{"SMILES": "COc1cc(C=NNc2ncnc3c2cnn3-c2ccccc2)ccc1O", "organism": "Trypanosoma brucei", "test": "parasite growth", "measurement": "EC50", "result": "1.58 µM"}
{"SMILES": "Cl.Oc1cccc2c1[nH]c1c(C3=CC4(O)CC/C=C\\CCCCN5CCC3C3(CC6/C=C\\CCCCN6C43)C5)nccc12 (single isomer, unassigned; (+))", "organism": "Mycobacterium intracellulare", "test": "microbial growth, resazurin", "test system": "ATCC23068", "measurement": "IC50", "result": "0.22 µg/mL"}
{"SMILES": "O=c1c2cnccc2nc(/C=C/c2ccc(F)cc2)n1-c1cccc(O)c1", "organism": "Enterococcus faecium", "test": "microbial growth, broth dilution", "test system": "NCTC7171", "measurement": "MIC", "result": "> 128 µg/mL"}
{"SMILES": "Cl.Oc1ccc(-c2nc(-c3ccc(Oc4ccc5c(c4)CNCC5)cc3)no2)cc1", "organism": "Enterococcus faecium", "test": "microbial growth, broth dilution", "setting": "24 h", "measurement": "MIC", "result": "4 µg/mL"}
{"SMILES": "CC1=C(C(=O)Nc2cc3cn[nH]c3cc2F)C(c2ccc(C(F)(F)F)cc2)CC(=O)N1 (stereo not drawn)", "organism": "Plasmodium berghei", "test": "parasite growth, luciferase", "test system": "human", "setting": "liver stage", "measurement": "IC50", "result": "4.7 µM"}
{"SMILES": "N#Cc1ccc(/C=C/c2nc3ccccc3c(=O)n2-c2cccc(C(=O)NCCC(=O)O)c2)cc1", "organism": "Enterococcus faecium", "test": "microbial growth, broth dilution", "test system": "NCTC7171", "measurement": "MIC", "result": "> 128 µg/mL"}
{"SMILES": "O=C1NC(=O)C(c2ccccc2Cl)=C1Nc1cccc(O)c1", "organism": "Trypanosoma brucei", "test": "parasite growth", "measurement": "EC50", "result": "2 µM"}
{"SMILES": "O=C(Nc1ccccc1-c1ccc(F)c(F)c1)c1nccnc1C(F)(F)F", "organism": "Alternaria brassicicola", "test": "microbial growth", "measurement": "EC50", "result": "0.057 µg/mL"}
{"SMILES": "CC(C)=Cc1cccc2c1C(=NNc1ccc(S(N)(=O)=O)cc1)C(=O)N2", "organism": "Trypanosoma brucei", "test": "parasite growth", "measurement": "EC50", "result": "0.0316 µM"}
{"SMILES": "CCCCCCCCCCCCCC(O)CC(O)CO (stereo not drawn)", "organism": "Mycobacterium intracellulare", "test": "microbial growth, resazurin", "test system": "ATCC23068", "measurement": "IC50", "result": "> 200 µg/mL"}
{"SMILES": "CN(c1ccc(NC(=O)Nc2c(Cl)cccc2Cl)cc1)c1ccnc(Nc2cccc(CS(C)(=O)=O)c2)n1", "organism": "Trypanosoma brucei", "test": "parasite growth", "measurement": "EC50", "result": "7.94 µM"}
{"SMILES": "CC(CN)c1ccc(Oc2ccc(-c3noc(-c4ccc(O)cc4)n3)cc2)cc1.Cl (racemic)", "organism": "Enterococcus faecium", "test": "microbial growth, broth dilution", "setting": "24 h", "measurement": "MIC", "result": "4 µg/mL"}
{"SMILES": "CC1=C(C(=O)Nc2ccc3[nH]ncc3c2)C(c2ccc3ccccc3c2)CC(=O)N1 (stereo not drawn)", "organism": "Trypanosoma brucei", "test": "parasite growth", "measurement": "EC50", "result": "3.98 µM"}
{"SMILES": "CC(=O)OCC#Cc1ccc(/C=C/c2nc3ccccc3c(=O)n2-c2cccc(C(=O)O)c2)cc1", "organism": "Enterococcus faecium", "test": "microbial growth, broth dilution", "test system": "NCTC7171", "measurement": "MIC", "result": "> 128 µg/mL"}
